Measurements reported in ChEMBL document CHEMBL1212866, “Synthesis and anti-hepatitis C virus activity of novel ethyl 1H-indole-3-carboxylates in vitro” (Bioorg Med Chem, 2010).

Legend:
Hepatitis C virus [1] = experiment: Antiviral activity against HCV 2a infected in human Huh7.5 cells assessed inhibition of viral entry after 3 days; format: functional, Hepacivirus hominis, genotype 2a, Huh-7
Summary of the method: (§1)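 Naive Huh-7.5 cells infected with viral particles carrying a subgenomic HCV RNA with a firefly luciferase reporter, then plated in 96-well format with compounds present. Luciferase activity read after three days of incubation. IC50 calculated; single-point lines give % inhibition at 100 µM.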

[2] = Cytotoxicity against human Huh7.5 cells by celltiter-blue viability assay; format: cell-based; conditions: Huh-7
Summary of the method: (§2)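 Huh-7.5 cells exposed to compounds, and viability estimated by CellTiter-Blue, a resazurin reagent that metabolically active cells reduce to fluorescent resorufin (excitation 579 nm, emission 584 nm). TC50 taken as the 50% cytotoxic concentration; the single-point line reflects testing at 50 µM.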

[3] = Selectivity index, IC50 for human Huh7.5 cells to TC50 for inhibition of HCV 2a entry into human Huh7.5 cells; format: functional, Huh-7
Summary of the method: (§3)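 Index computed as TC50 divided by IC50. TC50 comes from the CellTiter-Blue viability assay in Huh-7.5 cells. IC50 comes from the luciferase-reporter HCV infection (entry) or replicon (replication) assay in Huh-7.5 cells, read after three days.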

Hepatitis C virus [4] = experiment: Antiviral activity against HCV 2a infected in human Huh7.5 cells assessed inhibition of viral replication after 3 days by luciferase assay; format: functional, Hepacivirus hominis, genotype 2a, Huh-7
Summary of the method: (§4)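 Huh-7.5 cells transfected with an RNA transcript of a replicon carrying a firefly luciferase reporter, then plated in 96-well plates with compounds present. Luciferase activity measured after three days of incubation. IC50 calculated; single-point lines give % inhibition at 100 µM.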

[5] = Selectivity index, IC50 for human Huh7.5 cells to TC50 for inhibition of HCV 2a replication in human Huh7.5 cells; format: functional, Huh-7; summary of the method: as §3
Hepatitis C virus [6] = experiment: Antiviral activity against HCV 2a infected in human Huh7.5 cells assessed inhibition of viral entry at 100uM after 3 days; format: functional, Hepacivirus hominis; conditions: genotype 2a, Huh-7, 72 h; summary of the method: as §1
Hepatitis C virus [7] = experiment: Antiviral activity against HCV 2a infected in human Huh7.5 cells assessed inhibition of viral replication at 100 uM after 3 days by luciferase assay; format: functional, Hepacivirus hominis; conditions: genotype 2a, Huh-7, 72 h; summary of the method: as §4
[8] = Cytotoxicity against human Huh7.5 cells at 50 uM by celltiter-blue viability assay; format: cell-based; conditions: huh-7, 50 µM; summary of the method: as §2

| Structure (SMILES) | TC50 (Hepatitis C virus [1]) [µM] | IC50 [2] [µM] | Selectivity Index [3] | TC50 (Hepatitis C virus [4]) [µM] | Selectivity Index [5] | inhibition at 100 µM (Hepatitis C virus [6]) [%] | inhibition at 100 µM (Hepatitis C virus [7]) [%] | Activity [8] |
| --- | --- | --- | --- | --- | --- | --- | --- | --- |
| CCOC(=O)c1c(C)n(C)c2ccc(CN3CCCC3)cc12 | >50 | 5 | >3.8 | >50 | >10 |  |  |  |
| CCOC(=O)c1c(CS(=O)(=O)c2ccccc2)n(C)c2ccc(Cn3ccnc3)cc12 | 23 | 15 | 4.6 | 18 | 1.2 |  |  |  |
| CCOC(=O)c1c(CS(=O)(=O)c2ccccc2)n(C)c2ccc(CN3CCCNCC3)cc12 | >50 | 12 | >2.4 | >50 | >4.2 |  |  |  |
| CCOC(=O)c1c(C)n(C)c2ccc(CN(C)C)cc12 | >50 | 3 | >6.3 | >50 | >16.7 |  |  |  |
| CCOC(=O)c1c(CSc2ccccc2)n(C)c2cc(Br)c(O)c(CN(C)C)c12 [UMIFENOVIR] | 12 | 1 | 6 | 15 | 15 |  |  |  |
| CCOC(=O)c1c(CS(=O)(=O)c2ccccc2)n(C)c2ccc(CN3CCN(C)CC3)cc12 | >50 | 4 | >6.3 | >50 | >12.5 |  |  |  |
| CCOC(=O)c1c(CS(=O)(=O)c2ccccc2)n(C)c2ccc(CN3CCCC3)cc12 | >50 | 3 | >10 | >50 | >16.7 | 95 | 80 | Non-toxic |
| CCOC(=O)c1c(CS(=O)(=O)c2ccccc2)n(C)c2ccc(CN3CCOCC3)cc12 | >50 | 4 | >3.6 | >50 | >12.5 |  |  |  |
| CCOC(=O)c1c(CS(=O)(=O)c2ccccc2)n(C)c2ccc(CN(C)C)cc12 | >50 | 10 | >2.6 | >50 | >5 |  |  |  |
